Source: PMC3040456 (Current Chemical Genomics, 2010)
Where two headings read alike, the source gives them in different places. One block for each compound: values may come before it.

Columns and labels:
[1] = molecular target: T1, α-Galactosidase A from green coffee beans (Coffea arabica, UniProt Q42656); test: GLA enzyme kinetics assay; format: biochemical
GLA = settings: cited from earlier work
[2] = molecular target: T1, α-Galactosidase A from green coffee beans; test: GLA enzyme assay with 4MU-α-Gala, purified enzyme from green coffee beans; format: biochemical; settings: for selectivity for GLA over GC (words): GLA vs GC; for inhibitory activity against GLA in qHTS and confirmation: bioactive 6,160 compound set; for IC50: read-out: IC50 for GLA, coffee bean GLA 1 nM, 40 μM 4MU-α-Gala, pH 5.9
[3] = molecular target: T2, human recombinant glucocerebrosidase (GC) (Homo sapiens, UniProt P04062, R534H); test: glucocerebrosidase; format: biochemical
T2 sequence (P04062 40-536 R534H): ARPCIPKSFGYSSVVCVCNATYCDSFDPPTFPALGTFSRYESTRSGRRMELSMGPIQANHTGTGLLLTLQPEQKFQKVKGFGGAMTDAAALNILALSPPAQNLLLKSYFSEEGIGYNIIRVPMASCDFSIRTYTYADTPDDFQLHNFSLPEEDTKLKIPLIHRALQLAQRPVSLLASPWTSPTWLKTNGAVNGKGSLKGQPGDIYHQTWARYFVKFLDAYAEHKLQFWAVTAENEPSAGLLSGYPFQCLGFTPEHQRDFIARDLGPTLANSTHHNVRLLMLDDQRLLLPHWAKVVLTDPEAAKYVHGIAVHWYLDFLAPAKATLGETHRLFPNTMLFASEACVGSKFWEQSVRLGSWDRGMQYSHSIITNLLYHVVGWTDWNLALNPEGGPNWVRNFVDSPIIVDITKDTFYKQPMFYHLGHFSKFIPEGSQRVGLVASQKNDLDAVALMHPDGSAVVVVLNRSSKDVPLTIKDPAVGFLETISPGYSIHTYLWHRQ
Outline: (§1)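 Enzyme (2 μl), then 23 nl test compound in DMSO, then 1 μl 4MU substrate; 30 min at 21 °C, NaOH/glycine stop (pH 11.6), fluorescence at ex 365/em 440 nm. Enzymes stored in 30% glycerol at -80°C. GC: clinical imiglucerase, 1.9 nM, 800 μM 4MU-β-Glc, citrate/phosphate pH 5.9. GAA: 8 nM, 160 μM 4MU-α-glc, same buffer titrated to pH 5.0.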

rice α-glucosidase (GAA) = test: α-glucosidase; format: biochemical; settings: enzyme 8 nM, substrate 160 μM
Outline: as §1

human recombinant GLA = molecular target: T3, human recombinant GLA (Homo sapiens, UniProt P06280); test: qHTS with human recombinant GLA; format: biochemical; settings: human recombinant GLA screen
T3 sequence (P06280 32-429): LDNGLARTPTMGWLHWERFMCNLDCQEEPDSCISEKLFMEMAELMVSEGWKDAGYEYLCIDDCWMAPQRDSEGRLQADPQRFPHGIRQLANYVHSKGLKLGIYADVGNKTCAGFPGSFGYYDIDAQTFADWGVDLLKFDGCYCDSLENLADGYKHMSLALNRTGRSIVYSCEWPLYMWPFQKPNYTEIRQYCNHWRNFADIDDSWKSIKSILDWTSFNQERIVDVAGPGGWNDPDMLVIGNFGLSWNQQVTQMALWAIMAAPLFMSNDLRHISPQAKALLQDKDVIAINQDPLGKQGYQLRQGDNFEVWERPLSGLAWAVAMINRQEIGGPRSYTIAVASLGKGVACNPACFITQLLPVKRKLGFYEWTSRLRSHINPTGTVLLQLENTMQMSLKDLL

[4] = molecular target: T4, GLA in human spleen homogenate (Homo sapiens, UniProt P06280); test: qHTS with GLA in human spleen homogenate; format: biochemical; settings: human spleen homogenate screen
T4 sequence (P06280 32-429): T3 sequence (P06280 32-429)

[5] = read-out: IC50 for GC, enzyme 1.9 nM, substrate 800 μM

T1 sequence (Q42656 16-378): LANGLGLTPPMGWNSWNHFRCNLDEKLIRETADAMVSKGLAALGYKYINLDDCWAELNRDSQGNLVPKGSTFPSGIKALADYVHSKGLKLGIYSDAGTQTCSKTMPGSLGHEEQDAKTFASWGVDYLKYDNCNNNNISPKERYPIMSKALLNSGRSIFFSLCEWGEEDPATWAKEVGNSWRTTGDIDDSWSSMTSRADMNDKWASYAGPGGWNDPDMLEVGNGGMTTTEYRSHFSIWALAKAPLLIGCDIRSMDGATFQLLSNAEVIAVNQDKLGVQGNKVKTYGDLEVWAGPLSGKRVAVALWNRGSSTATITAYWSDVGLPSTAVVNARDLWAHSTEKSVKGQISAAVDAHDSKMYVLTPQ

Compound: OC[C@H]1NC[C@H](O)[C@@H](O)[C@H]1O [DGJ, 1-deoxygalactonojirimycin]
IC50 (GLA; read-out: reported IC50 value): 3 nM

Compound: O=C([O-])c1ccccc1-c1c2cc(Br)c(=O)cc-2oc2[c]([Hg+])c([O-])c(Br)cc12.[Na+].[Na+].[OH-] [merbromin]
selectivity for GLA over GC (words) [2]: not selective for GLA | selectivity for GLA over GC (words) ([2]; listed as Merbromin): more potent against GC than GLA | inhibitory activity against GLA in qHTS and confirmation [2]: relatively high inhibitory activity | IC50 [2]: 1380 nM | IC50 [3, 5]: 630 nM | inhibition of GAA (rice α-glucosidase (GAA)): slightly inhibited GAA

Compound: CC(=O)[O][Hg][c]1ccccc1 [phenylmercuric acetate]
selectivity for GLA over GC (words) [2]: not selective for GLA | selectivity for GLA over GC (words) ([2]; listed as Phenylmercuric acetate): significantly more potent against GC than GLA | inhibitory activity against GLA in qHTS and confirmation [2]: relatively high inhibitory activity | IC50 [2]: 7420 nM | IC50 [3, 5]: 82 nM | inhibition of GAA (rice α-glucosidase (GAA)): did not inhibit GAA

Now from value to compound, other results behind:

Km ([1]; pH 4.5): 102 µM | Vmax ([1]; pH 4.5): 2.76 pmol/min | Km ([1]; pH 5.9, 1 nM enzyme): 144 µM | Vmax ([1]; pH 5.9, 1 nM enzyme): 5.74 pmol/min
Compound: Cc1cc(=O)oc2cc(O[C@H]3O[C@H](CO)[C@H](O)[C@H](O)[C@H]3O)ccc12 [4MU-α-Gala, 4-methylumbelliferyl-α-D-galactopyranoside]
Km (GLA; same substrate, pH 6.5): 239 µM

selectivity for GLA over GC (words) [2]: showed selectivity for GLA over GC | inhibitory activity against GLA in qHTS and confirmation [2]: relatively high inhibitory activity | IC50 [3]: 122000 nM | inhibition of GAA (rice α-glucosidase (GAA)): did not inhibit GAA | activity with the human enzyme (human recombinant GLA): not active | activity with the human enzyme [4]: not active | Ki [1]: 5500 nM | type of inhibition ([1]; Lineweaver-burk plot): mixed type of inhibition
Compound: Cc1c(OCC(F)(F)F)ccnc1C[S+]([O-])c1nc2ccccc2[nH]1 (stereo not drawn) [lansoprazole]

effect on GLA activity ([2]; titration 0.15 to 40 mM): decreased the GLA activity
Compound: C[C@H](CCC(=O)NCCS(=O)(=O)O)[C@H]1CC[C@H]2[C@@H]3[C@H](O)C[C@@H]4C[C@H](O)CC[C@]4(C)[C@H]3C[C@H](O)[C@]12C [sodium taurocholate]
